Converted amounts (≈) assume the structure as drawn.

Consider four compounds from ChEMBL document CHEMBL1125920, “Synthesis and biological activity of 5-alkyl-1,7,8-trisubstituted-6-fluoroquinoline-3-carboxylic acids” (1991).

One assay has as its system Streptococcus pneumoniae. Description: Antibacterial activity was determined against gram positive organism, Streptococcus pneumoniae (SV-1). Type of assay: functional. Summed up: (§1)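 MIC by standard microtitration against a panel of 10 representative Gram-negative and Gram-positive organisms; values reported in µg/mL.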
The test system of assay [1] is Mus musculus. Description: In vivo oral protective dose was determined in female charles river CD-1 mice infected with Streptococcus pneumoniae. Type of assay: functional. To be noted: read-out: PD50. The method in brief: (§2)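 Acute lethal systemic infection model in mice; drug given orally by gavage; potency read out as median protective dose (PD50), in mg/kg.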
Assay [2] concerns Staphylococcus aureus. Description: Antibacterial activity was determined against gram positive organism, Staphylococcus aureus (UC76). Type of assay: functional. The method in brief:
as §1

Another assay has as its system Pseudomonas aeruginosa. Description: Antibacterial activity was determined against gram negative organism, Pseudomonas aeruginosa (UI-18). Type of assay: functional. Summed up: as §1
The test system of assay [3] is Mus musculus. Description: In vivo subcutaneous protective dose was determined in female charles river CD-1 mice infected with Escherichia coli (vogel). The settings on record: sc, read-out: PD50. Type of assay: functional. Summed up: (§3)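 Acute lethal systemic infection model in mice; drug given by subcutaneous injection; potency read out as median protective dose (PD50), in mg/kg.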

For a further assay, the system named is Bacteria. Description: Antibacterial activity was determined against gram negative organism, Providencia rettgeri. (M1771). Type of assay: functional. Summed up: as §1
A further assay deals with Klebsiella pneumoniae. Description: Antibacterial activity was determined against gram negative organism, K. pneumoniae (MGH-2). Type of assay: functional. The method in brief: as §1
For assay [4], the target named is DNA gyrase (Escherichia coli) (UniProt P0AES6+P0AES4).
For assay [5], the system named is Staphylococcus aureus. Description: Antibacterial activity was determined against gram positive organism, Staphylococcus aureus (H228). Type of assay: functional. The method in brief: as §1
Assay [6] can be described thus: MIC ratio measured as the mean MICs of gram-positive bacteria. Type of assay: functional. Summed up:
(§4)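 Geometric mean of the MICs (µg/mL) over the Gram-negative or the Gram-positive strains of the 10-organism microtitration panel, calculated separately for each class.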

For a further assay, the system named is Escherichia coli. Description: Antibacterial activity was determined against gram negative organism, E. coli(vogel). Type of assay: functional. Summed up: as §1
The subject of a further assay is Enterococcus faecalis. Description: Antibacterial activity was determined against gram positive organism, Streptococcus faecalis (MGH-2). Type of assay: functional. Summed up:
as §1

Assay [7] has as its system Mus musculus. Description: In vivo subcutaneous protective dose was determined in female charles river CD-1 mice infected with Streptococcus pneumoniae. Type of assay: functional. To be noted: sc, read-out: PD50. The method in brief:
as §3

The nature of assay [8]: MIC ratio measured as the mean MICs of gram-negative bacteria. Type of assay: functional. Summed up: as §4
The test system of assay [9] is Mus musculus. Description: In vivo oral protective dose was determined in female charles river CD-1 mice infected with Escherichia coli (vogel). Type of assay: functional. The settings on record: Mus musculus, po; read-out: PD50. Summed up:
as §2

The next assay deals with Streptococcus pyogenes. Description: Antibacterial activity was determined against gram positive organism, Streptococcus pyogenes (C203). Type of assay: functional. The method in brief: as §1
Another assay has as its system Enterobacter cloacae. Description: Antibacterial activity against gram negative organism, […] (MA2646). Type of assay: functional.

With `Cc1c(F)c(N2CCNC(C)C2)cc2c1c(=O)c(C(=O)O)cn2C1CC1` (stereo not drawn) [GREPAFLOXACIN], the MIC – broadly, the smallest concentration in the dilution series that meets the test's criterion for growth inhibition – against Streptococcus pneumoniae came to 0.025 µg/mL (≈ 0.0696 µM); against Staphylococcus aureus [2], 0.025 µg/mL (≈ 0.0696 µM); against Pseudomonas aeruginosa it was 0.8 µg/mL (≈ 2.23 µM); with Bacteria it was 0.2 µg/mL (≈ 0.556 µM); against Klebsiella pneumoniae, 0.05 µg/mL (≈ 0.139 µM); in the assay on Staphylococcus aureus [5], 0.1 µg/mL (≈ 0.278 µM). The minimal inhibitory concentration (MIC) in the assay with Escherichia coli worked out at 0.013 µg/mL (≈ 0.0362 µM); against Enterococcus faecalis it was 0.1 µg/mL (≈ 0.278 µM); against Streptococcus pyogenes, 0.05 µg/mL (≈ 0.139 µM); in the assay with Enterobacter cloacae, 0.025 µg/mL (≈ 0.0696 µM). In addition, the ED50 in the assay on Mus musculus [1] came out at 24 mg/kg; in the assay with Mus musculus [3], 0.5 mg/kg; in the assay with Mus musculus [7], 8 mg/kg; in the assay with Mus musculus [9] it was 1.5 mg/kg. The compound further registered a DNA cleavage in assay [4] of 3.75 µg/mL. In addition, the Ratio in assay [6] was determined as 2.07; in [8] it was 0.6.
In the case of `CCNCC1CCN(c2c(F)c(C)c3c(=O)c(C(=O)O)cn(C4CC4)c3c2F)C1` (stereo not drawn), the MIC was 0.003 µg/mL (≈ 0.0074 µM) against Streptococcus pneumoniae; 0.003 µg/mL (≈ 0.0074 µM) against Staphylococcus aureus [2]; 0.8 µg/mL (≈ 1.97 µM) against Pseudomonas aeruginosa; 0.2 µg/mL (≈ 0.493 µM) with Bacteria; 0.1 µg/mL (≈ 0.247 µM) with Klebsiella pneumoniae; 0.013 µg/mL (≈ 0.0321 µM) with Staphylococcus aureus [5]. The minimal inhibitory concentration (MIC) was 0.05 µg/mL (≈ 0.123 µM) in the assay on Escherichia coli, 0.025 µg/mL (≈ 0.0617 µM) in the assay with Enterococcus faecalis, 0.006 µg/mL (≈ 0.0148 µM) with Streptococcus pyogenes and 0.1 µg/mL (≈ 0.247 µM) against Enterobacter cloacae. The ED50 in the assay with Mus musculus [1] was determined as 2.8 mg/kg; in the assay with Mus musculus [3], 3 mg/kg; in the assay with Mus musculus [7], 1.6 mg/kg; in the assay with Mus musculus [9], 14 mg/kg. Moreover, the DNA cleavage in assay [4] is 3 µg/mL. Moreover, the Ratio is 0.0071 in assay [6] and 0.15 in assay [8].
As to `Cc1c(F)c(N2CCNC(C)C2)c(F)c2c1c(=O)c(C(=O)O)cn2C1CC1` (stereo not drawn), the MIC in the assay on Streptococcus pneumoniae is 0.025 µg/mL (≈ 0.0662 µM); with Staphylococcus aureus [2], 0.013 µg/mL (≈ 0.0344 µM); in the assay with Pseudomonas aeruginosa, 0.4 µg/mL (≈ 1.06 µM); against Bacteria it was 0.1 µg/mL (≈ 0.265 µM); in the assay with Klebsiella pneumoniae it was 0.05 µg/mL (≈ 0.132 µM); with Staphylococcus aureus [5], 0.025 µg/mL (≈ 0.0662 µM). For the same compound, the MIC with Escherichia coli came to 0.025 µg/mL (≈ 0.0662 µM); with Enterococcus faecalis, 0.1 µg/mL (≈ 0.265 µM); in the assay with Streptococcus pyogenes, 0.05 µg/mL (≈ 0.132 µM); with Enterobacter cloacae it was 0.025 µg/mL (≈ 0.0662 µM). The ED50 in the assay on Mus musculus [1] came to 12 mg/kg; in the assay on Mus musculus [3], 0.4 mg/kg; in the assay with Mus musculus [7], 11 mg/kg; in the assay with Mus musculus [9], 0.75 mg/kg. Moreover, in assay [4], the DNA cleavage is 3 µg/mL. For the same compound, the figures for the Ratio in assay [6] and in assay [8] were 0.033 and 0.066, respectively.
As to `Cc1c(F)c(N2CCC(N)C2)c(F)c2c1c(=O)c(C(=O)O)cn2C1CC1` (stereo not drawn), the MIC came to 0.003 µg/mL (≈ 0.00826 µM) against Streptococcus pneumoniae; 0.003 µg/mL (≈ 0.00826 µM) in the assay on Staphylococcus aureus [2]; 0.4 µg/mL (≈ 1.1 µM) with Pseudomonas aeruginosa; 0.025 µg/mL (≈ 0.0688 µM) with Bacteria; 0.013 µg/mL (≈ 0.0358 µM) against Klebsiella pneumoniae; 0.013 µg/mL (≈ 0.0358 µM) with Staphylococcus aureus [5]. The MIC against Escherichia coli is 0.006 µg/mL (≈ 0.0165 µM); in the assay with Enterococcus faecalis it was 0.025 µg/mL (≈ 0.0688 µM); against Streptococcus pyogenes, 0.013 µg/mL (≈ 0.0358 µM); against Enterobacter cloacae it was 0.006 µg/mL (≈ 0.0165 µM). Moreover, the ED50 in the assay on Mus musculus [1] came to 3 mg/kg; in the assay on Mus musculus [3], 0.5 mg/kg; with Mus musculus [7], 1.6 mg/kg; with Mus musculus [9], 2 mg/kg. The DNA cleavage in [4] came to 3 µg/mL. Further, the values for the Ratio in assay [6] and in assay [8] were 0.0082 and 0.021, respectively.
